Published values collected from several papers.
Protocols differ between the studies behind these lines.
Target: Aurora kinase C (AURKC, Homo sapiens, UniProt Q9UQB9)
One construct used (Q9UQB9 1-309): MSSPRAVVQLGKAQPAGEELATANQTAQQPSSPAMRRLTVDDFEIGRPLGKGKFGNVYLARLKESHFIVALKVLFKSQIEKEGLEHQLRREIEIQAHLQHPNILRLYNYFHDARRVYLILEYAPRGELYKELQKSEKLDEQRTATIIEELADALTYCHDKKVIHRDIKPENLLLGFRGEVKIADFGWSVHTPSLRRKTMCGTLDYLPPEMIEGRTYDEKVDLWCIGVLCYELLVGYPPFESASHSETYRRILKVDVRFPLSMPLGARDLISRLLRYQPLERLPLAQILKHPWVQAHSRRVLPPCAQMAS

O=c1[nH]c2ccccc2n1C1CCN(Cc2ccc(-c3[nH]c4cc5ncnc5cc4nc3-c3ccccc3)cc2)CC1
remaining signal (cell-free assay; 0.5 µM): 96%

COc1cc(Nc2ncc(F)c(Nc3ccc4c(n3)NC(=O)C(C)(C)O4)n2)cc(OC)c1OC
inhibition (binding; competition with immobilised ligand; 10 µM): 95%

N#CC1(c2ccccn2)CCN(Cc2cc(C(=O)O)c(=O)n3ccccc23)CC1
remaining binding (cell-free assay; competition with immobilised ligand; 1 µM): 94%

Nc1ncc(-c2nc(N3CCOCC3)nc(N3CCOCC3)n2)c(C(F)F)n1
remaining binding (binding; competition with immobilised ligand; 10 µM): 91%

CC(C)(C)c1cc(C=C(C#N)C#N)cc(Br)c1O
remaining activity (enzyme activity; inhibitor; 0.5 µM): 87.6%

COc1ncccc1-c1cnn2ccc(N3CCN(C(=O)OC(C)C)CC3)nc12
remaining binding (binding; competition with immobilised ligand; 1 µM): 56%

Cn1cc(-c2cccc(N3CCc4c(sc5c4CC(C)(C)C5)C3=O)c2CO)cc(Nc2ccncn2)c1=O
inhibition (enzyme activity; inhibitor; 1 µM): 5%

Cn1cncc1[C@](O)(COc1ccc(C#N)cc1-c1ccc(OC(F)(F)F)cc1)c1ccc(C#N)cc1
remaining binding (cell-free assay; competition with immobilised ligand; 1 µM): 100%

C#Cc1n[nH]c2c(-c3cn(C(C)c4ccccn4)c(=O)[nH]c3=O)cc(F)cc12 (stereo not shown)
inhibition (enzyme activity; inhibitor; 1 µM): 1.7%

Cn1cc(-c2cc(F)cc(N3CCn4c(cc5c4CCCC5)C3=O)c2CO)cc(Nc2ccc(N3CCN(C4COC4)CC3)cn2)c1=O
inhibition (enzyme activity; inhibitor; 0.1 µM): 5%
